Calls of active or inactive are those of the source.
Key:
Staphylococcus aureus [1] = assay: Antibacterial activity against methicillin-sensitive Staphylococcus aureus ATCC 6538 measured after overnight incubation by broth double-dilution method; format: functional
In short: (§1)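 MIC by broth double-dilution in liquid Mueller-Hinton medium. Values are reported in µg/mL.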

Staphylococcus aureus [2] = assay: Antibacterial activity against methicillin-sensitive Staphylococcus aureus ATCC 25923 measured after overnight incubation by broth double-dilution method; format: functional; in short: as §1
Staphylococcus aureus [3] = assay: Antibacterial activity against methicillin-sensitive Staphylococcus aureus ATCC 29213 measured after overnight incubation by broth double-dilution method; format: functional; in short: as §1
Staphylococcus aureus [4] = assay: Antibacterial activity against methicillin-resistant Staphylococcus aureus ATCC 33591 measured after overnight incubation by broth double-dilution method; format: functional; in short: as §1
Staphylococcus aureus [5] = assay: Antibacterial activity against methicillin-resistant Staphylococcus aureus 1 measured after overnight incubation by broth double-dilution method; format: functional; in short: as §1
Staphylococcus aureus [6] = assay: Antibacterial activity against methicillin-resistant Staphylococcus aureus 2 measured after overnight incubation by broth double-dilution method; format: functional; in short: as §1
Staphylococcus aureus [7] = assay: Antibacterial activity against methicillin-resistant Staphylococcus aureus BRS3 measured after overnight incubation by broth double-dilution method; format: functional; in short: as §1
Staphylococcus aureus [8] = assay: Antibacterial activity against methicillin-resistant Staphylococcus aureus C1 measured after overnight incubation by broth double-dilution method; format: functional; in short: as §1
Staphylococcus aureus [9] = assay: Antibacterial activity against methicillin-resistant Staphylococcus aureus C2 measured after overnight incubation by broth double-dilution method; format: functional; in short: as §1
Staphylococcus aureus [10] = assay: Antibacterial activity against methicillin-resistant Staphylococcus aureus C7 measured after overnight incubation by broth double-dilution method; format: functional; in short: as §1
Staphylococcus aureus [11] = assay: Antibacterial activity against methicillin-resistant Staphylococcus aureus C14 measured after overnight incubation by broth double-dilution method; format: functional; in short: as §1
Staphylococcus aureus [12] = assay: Antibacterial activity against methicillin-resistant Staphylococcus aureus C16 measured after overnight incubation by broth double-dilution method; format: functional; in short: as §1
Staphylococcus aureus [13] = assay: Antibacterial activity against methicillin-resistant Staphylococcus aureus C19 measured after overnight incubation by broth double-dilution method; format: functional; in short: as §1
Staphylococcus aureus [14] = assay: Antibacterial activity against methicillin-resistant Staphylococcus aureus G1 measured after overnight incubation by broth double-dilution method; format: functional; in short: as §1
Staphylococcus aureus [15] = assay: Antibacterial activity against methicillin-resistant Staphylococcus aureus G6 measured after overnight incubation by broth double-dilution method; format: functional; in short: as §1
Staphylococcus aureus [16] = assay: Antibacterial activity against methicillin-resistant Staphylococcus aureus G12 measured after overnight incubation by broth double-dilution method; format: functional; in short: as §1
Staphylococcus aureus [17] = assay: Antibacterial activity against methicillin-resistant Staphylococcus aureus G14 measured after overnight incubation by broth double-dilution method; format: functional; in short: as §1
Staphylococcus aureus [18] = assay: Antibacterial activity against methicillin-resistant Staphylococcus aureus NRS4 measured after overnight incubation by broth double-dilution method; format: functional; in short: as §1
Staphylococcus aureus [19] = assay: Antibacterial activity against methicillin-resistant Staphylococcus aureus NRS51 measured after overnight incubation by broth double-dilution method; format: functional; in short: as §1
Staphylococcus aureus [20] = assay: Antibacterial activity against methicillin-resistant Staphylococcus aureus NRS77 measured after overnight incubation by broth double-dilution method; format: functional; in short: as §1
Staphylococcus aureus [21] = assay: Antibacterial activity against methicillin-resistant Staphylococcus aureus S14 measured after overnight incubation by broth double-dilution method; format: functional; in short: as §1
Staphylococcus aureus [22] = assay: Antibacterial activity against methicillin-resistant Staphylococcus aureus S17 measured after overnight incubation by broth double-dilution method; format: functional; in short: as §1
Staphylococcus aureus [23] = assay: Antibacterial activity against methicillin-resistant Staphylococcus aureus S22 measured after overnight incubation by broth double-dilution method; format: functional; in short: as §1
Staphylococcus aureus [24] = assay: Antibacterial activity against methicillin-resistant Staphylococcus aureus S24 measured after overnight incubation by broth double-dilution method; format: functional; in short: as §1
Staphylococcus aureus [25] = assay: Antibacterial activity against methicillin-resistant Staphylococcus aureus USA100 measured after overnight incubation by broth double-dilution method; format: functional; in short: as §1
Staphylococcus aureus [26] = assay: Antibacterial activity against methicillin-resistant Staphylococcus aureus USA200 measured after overnight incubation by broth double-dilution method; format: functional; in short: as §1
Staphylococcus aureus [27] = assay: Antibacterial activity against methicillin-resistant Staphylococcus aureus USA300 measured after overnight incubation by broth double-dilution method; format: functional; in short: as §1
Staphylococcus aureus [28] = assay: Antibacterial activity against methicillin-resistant Staphylococcus aureus USA600 measured after overnight incubation by broth double-dilution method; format: functional; in short: as §1
[29] = test system: Staphylococcus epidermidis; assay: Antibacterial activity against Staphylococcus epidermidis ATCC 35984 measured after overnight incubation by broth double-dilution method; format: functional; settings: RP62A
In short: (§2)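 MIC by broth double-dilution in Mueller-Hinton medium. Re-testing at the time-kill inoculum used 1×10^6 CFU/mL.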

Enterococcus faecalis [30] = assay: Antibacterial activity against Enterococcus faecalis ATCC 29212 measured after overnight incubation by broth double-dilution method; format: functional; in short: as §2
Enterococcus faecalis [31] = assay: Antibacterial activity against Enterococcus faecalis ATCC 49533 measured after overnight incubation by broth double-dilution method; format: functional; in short: as §2
Enterococcus faecium = assay: Antibacterial activity against Enterococcus faecium BM4105-RF measured after overnight incubation by broth double-dilution method; format: functional; in short: as §1
Enterococcus = assay: Antibacterial activity against Vancomycin-resistant Enterococcus measured after overnight incubation by broth double-dilution method; format: functional; in short: as §1
Listeria monocytogenes = assay: Antibacterial activity against Listeria monocytogenes ATCC 19115 measured after overnight incubation by broth double-dilution method; format: functional; in short: as §2
[32] = test system: Mycolicibacterium smegmatis; assay: Antibacterial activity against Mycobacterium smegmatis MC2-155 measured after overnight incubation by broth double-dilution method; format: functional; settings: str. MC2 155; in short: as §1
Acinetobacter baumannii = assay: Antibacterial activity against Acinetobacter baumannii ATCC 19606 measured after overnight incubation by broth double-dilution method; format: functional; in short: as §2
Enterobacter cloacae = assay: Antibacterial activity against Enterobacter cloacae ATCC 13047 measured after overnight incubation by broth double-dilution method; format: functional; settings: subsp. cloacae ATCC 13047; in short: as §1
Escherichia coli = assay: Antibacterial activity against Escherichia coli MC1061 measured after overnight incubation by broth double-dilution method; format: functional; in short: as §1
Klebsiella pneumoniae = assay: Antibacterial activity against Klebsiella pneumoniae ATCC 27736 measured after overnight incubation by broth double-dilution method; format: functional; in short: as §1
Pseudomonas aeruginosa = assay: Antibacterial activity against Pseudomonas aeruginosa ATCC 27853 measured after overnight incubation by broth double-dilution method; format: functional; in short: as §2
Salmonella enterica = assay: Antibacterial activity against Salmonella enterica ATCC 14028 measured after overnight incubation by broth double-dilution method; format: functional; in short: as §2
[33] = test system: Staphylococcus epidermidis; assay: Antibacterial activity against Staphylococcus epidermidis ATCC 12228 measured after overnight incubation by broth double-dilution method; format: functional; in short: as §2
Staphylococcus aureus [34] = assay: Bacteriostatic activity against methicillin-resistant Staphylococcus aureus S22 at 0.5 times MIC measured up to 3 to 6 hrs by time kill analysis; format: functional
Staphylococcus aureus [35] = assay: Bacteriostatic activity against methicillin-resistant Staphylococcus aureus S22 at MIC measured up to 3 to 6 hrs by time kill analysis; format: functional
Staphylococcus aureus [36] = assay: Bactericidal activity against methicillin-resistant Staphylococcus aureus S22 at 4 times MIC measured after 24 hrs by time kill analysis; format: functional
Staphylococcus aureus [37] = assay: Antibiofilm activity against methicillin-sensitive Staphylococcus aureus ATCC 6538 assessed as reduction of biofilm at […] ug/ml measured after 24 hrs by crystal violet staining based method relative to untreated control; format: functional; parameters: scale not given: the % may be the effect or the level left
Staphylococcus aureus [38] = assay: Antibiofilm activity against methicillin-sensitive Staphylococcus aureus ATCC 6538 assessed as reduction in biofilm mass at 2 ug/ml measured after 24 hrs by crystal violet staining based method relative to control; format: functional; parameters: scale not given: the % may be the effect or the level left
[39] = test system: Staphylococcus epidermidis; assay: Antibiofilm activity against Staphylococcus epidermidis ATCC 35984 assessed as reduction of biofilm at […] ug/ml measured after 24 hrs by crystal violet staining based method relative to control; format: functional, RP62A; parameters: scale not given: the % may be the effect or the level left
[40] = Cytotoxicity against mouse RBCs assessed as hemolysis up to […] measured after 1 hr; format: toxicity, Erythrocyte; settings: mouse red blood cells, read-out: Activity
[41] = Cytotoxicity against HEK293 cells assessed as cell death up to 10 ug/ml measured after 24 hrs by resazurin dye-based fluorescence analysis relative to untreated control; format: toxicity; settings: human, hek293, 24 h
Staphylococcus aureus [42] = assay: Antibacterial activity against methicillin-resistant Staphylococcus aureus S22 using 1 10^6CFU/ml measured after overnight incubation by broth double-dilution method; format: functional

O=c1c2ccccc2[se]n1-c1ccccc1 [EBSELEN]
20%: Activity (Staphylococcus aureus [37]) | Activity [39]
Non-Toxic: Activity [41]
≤ 20%: hemolysis at 1 h [40]
2 µg/mL: MIC (Staphylococcus aureus [1]) | MIC (Staphylococcus aureus [3]) | MIC (Staphylococcus aureus [6]) | MIC (Staphylococcus aureus [8]) | MIC (Staphylococcus aureus [11]) | MIC (Staphylococcus aureus [14]) | MIC (Staphylococcus aureus [25]) | MIC (Staphylococcus aureus [26])
3.9 µg/mL: MIC (Staphylococcus aureus [2]) | MIC (Staphylococcus aureus [12]) | MIC (Staphylococcus aureus [20]) | MIC (Staphylococcus aureus [27]) | MIC (Staphylococcus aureus [28])
7.8 µg/mL: MIC (Staphylococcus aureus [7]) | MIC (Staphylococcus aureus [18]) | MIC [32] | MIC (Escherichia coli)
active: Activity (Staphylococcus aureus [34]) | Activity (Staphylococcus aureus [35]) | Activity (Staphylococcus aureus [36]) | Activity (Staphylococcus aureus [42])
1 µg/mL: MIC (Staphylococcus aureus [9]) | MIC (Staphylococcus aureus [13]) | MIC (Staphylococcus aureus [15]) | MIC (Staphylococcus aureus [16]) | MIC (Staphylococcus aureus [17]) | MIC (Staphylococcus aureus [19]) | MIC (Staphylococcus aureus [22]) | MIC (Staphylococcus aureus [23]) | MIC (Enterococcus) | MIC (Listeria monocytogenes)
≤ 0.25 µg/mL: MIC (Staphylococcus aureus [5]) | MIC (Staphylococcus aureus [21]) | MIC (Enterococcus faecalis [31])
15.6 µg/mL: MIC (Acinetobacter baumannii)
> 125 µg/mL: MIC (Enterobacter cloacae) | MIC (Klebsiella pneumoniae) | MIC (Pseudomonas aeruginosa) | MIC (Salmonella enterica) | MIC [33]
0.5 µg/mL: MIC (Staphylococcus aureus [4]) | MIC (Staphylococcus aureus [10]) | MIC (Staphylococcus aureus [24]) | MIC (Enterococcus faecalis [30]) | MIC (Enterococcus faecium)
60%: Activity (Staphylococcus aureus [38])
0.25 µg/mL: MIC [29]

Source: ChEMBL document CHEMBL3864121, “Development of ebsulfur analogues as potent antibacterials against methicillin-resistant Staphylococcus aureus” (Bioorg Med Chem, 2016)
